Measurements as given in ChEMBL document CHEMBL1153955, “Indolylarylsulfones bearing natural and unnatural amino acids. Discovery of potent inhibitors of HIV-1 non-nucleoside wild type and resistant mutant strains reverse transcriptase and coxsackie B4 virus” (J Med Chem, 2009).

Tests used:
[1] = tested on: Respiratory syncytial virus; test: Antiviral activity against RSV Long in human HeLa cells assessed as protection against virus-induced cytopathicity; format: functional, organism-based
How it was run: (§1)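 Confluent cell monolayers inoculated with 100 CCID₅₀ virus. After 1-2 h adsorption, residual virus removed and cultures incubated with varying compound concentrations. Cytopathicity scored once it reached completion in untreated infected controls. EC₅₀ = dose reducing virus-induced cytopathogenicity by 50%.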

Coxsackievirus B4 [2] = test: Antiviral activity against Coxsackievirus B4 in african green monkey Vero cells assessed as protection against virus-induced cytopathicity; format: functional, organism-based; conditions: Enterovirus B; how it was run: as §1
[3] = tested on: Human immunodeficiency virus 1; test: Antiviral activity against HIV1 3B in human CEM cells assessed as protection against virus-induced cytopathicity after 4 days; format: functional, organism-based; conditions: Human immunodeficiency virus 1, 3B, CCRF-CEM, 96 h
How it was run: (§2)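 CEM cells (~3 × 10⁵ cells/mL) infected with ~100 CCID₅₀ per mL of HIV-1 (IIIB) or HIV-2 (ROD), then seeded into wells containing compound dilutions. After 4 days at 37 °C, syncytium (giant cell) formation was examined microscopically. EC₅₀ = concentration protecting CEM cells from HIV cytopathicity by 50%.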

[4] = Cytotoxicity against human HEL cells assessed as drug level causing microscopically detectable alteration of normal cell morphology after 3 days; format: cell-based
[5] = biological target: Human immunodeficiency virus type 1 reverse transcriptase (Human immunodeficiency virus 1, UniProt Q72547, Y181I); test: Inhibition of HIV1 reverse transcriptase p66/p51 Y181I mutant; conditions: read-out: IC50
How it was run: (§3)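 Substrate was 0.5 µg poly(rA)/oligo(dT) 10:1 (0.3 µM 3′-OH ends) with 10 µM [³H]dTTP, at 37 °C. Acid-precipitable radioactivity was counted on GF/C filters after TCA washes.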

[6] = Cytotoxicity against MDCK cells assessed as drug level causing microscopically detectable alteration of normal cell morphology; format: cell-based, Canis lupus familiaris; conditions: dog
[7] = tested on: Vesicular stomatitis virus; test: Antiviral activity against VSV in human HEL cells assessed as protection against virus-induced cytopathicity; format: functional, organism-based
[8] = biological target: Human immunodeficiency virus type 1 reverse transcriptase (Human immunodeficiency virus 1, UniProt Q72547); test: Inhibition of HIV1 reverse transcriptase p66/p51; conditions: read-out: IC50
CCRF-CEM = test: Antiproliferative activity against human CEM cells after 3 days; format: cell-based; conditions: 72 h
How it was run: (§4)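 Cells seeded at 5 × 10⁴ to 7.5 × 10⁴ cells/200 µL with or without serial compound dilutions; incubated at 37 °C for 2 days (L1210) or 3 days (Molt4/C8, CEM). Cell numbers counted with a Coulter counter. CC₅₀ = concentration reducing proliferation by 50% versus untreated controls, read from plots of cell number (% of control) against concentration. Means of at least two independent experiments.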

[9] = Cytotoxicity against feline CRFK cells by MTS assay; format: cell-based, Felis catus; conditions: cat
[10] = tested on: Mammalian orthoreovirus 1; test: Antiviral activity against Reovirus 1 in african green monkey Vero cells assessed as protection against virus-induced cytopathicity; format: functional, organism-based; conditions: Mammalian orthoreovirus 1, Vero; how it was run: as §1
[11] = tested on: Human immunodeficiency virus 1; test: Antiviral activity against HIV1 with reverse transcriptase Y188L mutation in human CEM cells assessed as protection against virus-induced cytopathicity; format: functional, organism-based; conditions: Human immunodeficiency virus 1, CCRF-CEM
How it was run: (§5)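 CEM cells (~3 × 10⁵ cells/mL) were infected with ~100 CCID₅₀ virus per mL and seeded with serial compound dilutions. After 4 days at 37 °C, syncytium (giant cell) formation was scored microscopically. EC₅₀ is the concentration giving 50% protection against virus cytopathicity.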

L1210 = test: Antiproliferative activity against mouse L1210 cells after 2 days; format: cell-based; conditions: L1210, 48 h; how it was run: as §4
Vaccinia virus = test: Antiviral activity against Vaccinia virus Lederle in human HEL cells assessed as protection against virus-induced cytopathicity; format: functional, organism-based; conditions: Orthopoxvirus vaccinia
Influenza A virus H3N2 [12] = test: Antiviral activity against influenza H3N2 virus in MDCK cells assessed as reduction of virus-induced cytopathicity by visual cytopathic effect scoring method; format: functional, organism-based
Influenza A virus H3N2 [13] = test: Antiviral activity against influenza H3N2 virus in MDCK cells assessed as reduction of virus-induced cytopathicity by MTS method; format: functional, organism-based
Human alphaherpesvirus 2 = test: Antiviral activity against HSV2 G in human HEL cells assessed as protection against virus-induced cytopathicity; format: functional, organism-based; conditions: Human alphaherpesvirus 2, strain G; how it was run: as §1
Human alphaherpesvirus 1 [14] = test: Antiviral activity against thymidine kinase deficient and acyclovir resistant HSV1 KOS in human HEL cells assessed as protection against virus-induced cytopathicity; format: functional, organism-based; conditions: Human alphaherpesvirus 1, KOS
[15] = tested on: Human immunodeficiency virus 1; test: Antiviral activity against HIV1 with reverse transcriptase Y181C mutation in human CEM cells assessed as protection against virus-induced cytopathicity; format: functional, organism-based; conditions: Human immunodeficiency virus 1, CCRF-CEM; how it was run: as §5
[16] = tested on: Vesicular stomatitis virus; test: Antiviral activity against VSV in human HeLa cells assessed as protection against virus-induced cytopathicity; format: functional, organism-based
Human alphaherpesvirus 1 [17] = test: Antiviral activity against HSV1 KOS in human HEL cells assessed as protection against virus-induced cytopathicity; format: functional, organism-based; conditions: Human alphaherpesvirus 1, KOS
[18] = biological target: Human immunodeficiency virus type 1 reverse transcriptase (Human immunodeficiency virus 1, UniProt Q72547, K103N); test: Inhibition of HIV1 reverse transcriptase p66/p51 K103N mutant; conditions: read-out: IC50; how it was run: as §3
[19] = tested on: Human immunodeficiency virus 1; test: Antiviral activity against HIV1 with reverse transcriptase L100I mutation in human CEM cells assessed as protection against virus-induced cytopathicity; format: functional, organism-based; conditions: Human immunodeficiency virus 1, CCRF-CEM; how it was run: as §5
Human respirovirus 3 = test: Antiviral activity against Parainfluenza virus type 3 in african green monkey Vero cells assessed as protection against virus-induced cytopathicity; format: functional, organism-based; conditions: Human respirovirus 3, Vero; how it was run: as §1
Feline coronavirus = test: Antiviral activity against Feline coronavirus in feline […] cells assessed as inhibition of virus-induced cytopathicity; format: functional, organism-based; conditions: Alphacoronavirus 1
Felid alphaherpesvirus 1 = test: Antiviral activity against Feline herpesvirus in feline […] cells assessed as inhibition of virus-induced cytopathicity; format: functional, organism-based
[20] = Antiproliferative activity against human Molt4/C8 cells after 3 days; format: cell-based; conditions: MOLT-4, 72 h; how it was run: as §4
Influenza A virus [21] = test: Antiviral activity against influenza H1N1 virus in MDCK cells assessed as reduction of virus-induced cytopathicity by MTS method; format: functional, organism-based; conditions: Influenza A virus, H1N1, MDCK
Coxsackievirus B4 [22] = test: Antiviral activity against Coxsackievirus B4 in human HeLa cells assessed as protection against virus-induced cytopathicity; format: functional, organism-based; conditions: Enterovirus B; how it was run: as §1
[23] = Cytotoxicity against MDCK cells by MTS assay; format: cell-based, Canis lupus familiaris; conditions: dog
[24] = tested on: Human immunodeficiency virus 2; test: Antiviral activity against HIV2 ROD in human CEM cells assessed as protection against virus-induced cytopathicity after 4 days; format: functional, organism-based; conditions: Human immunodeficiency virus 2, ROD, CCRF-CEM, 96 h; how it was run: as §2
[25] = Cytotoxicity against african green monkey Vero cells assessed as drug level causing microscopically detectable alteration of normal cell morphology after 3 days; format: cell-based; conditions: chlorocebus sabaeus
How it was run: (§6)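 Serial compound dilutions added to confluent HeLa or Vero monolayers. MCC = minimum concentration causing microscopically detectable alteration of cell morphology after 3 days of incubation.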

Influenza B virus [26] = test: Antiviral activity against influenza B virus in MDCK cells assessed as reduction of virus-induced cytopathicity by visual cytopathic effect scoring method; format: functional, organism-based
[27] = biological target: Human immunodeficiency virus type 1 reverse transcriptase (Human immunodeficiency virus 1, UniProt Q72547, L100I); test: Inhibition of HIV1 reverse transcriptase p66/p51 L100I mutant; conditions: read-out: IC50; how it was run: as §3
Sindbis virus = test: Antiviral activity against Sindbis virus in african green monkey Vero cells assessed as protection against virus-induced cytopathicity; format: functional, organism-based; how it was run: as §1
[28] = tested on: Human immunodeficiency virus 1; test: Antiviral activity against HIV1 with reverse transcriptase Y181I mutation in human CEM cells assessed as protection against virus-induced cytopathicity; format: functional, organism-based; conditions: Human immunodeficiency virus 1, CCRF-CEM; how it was run: as §5
[29] = Cytotoxicity against human HeLa cells assessed as drug level causing microscopically detectable alteration of normal cell morphology after 3 days; format: cell-based; how it was run: as §6
[30] = tested on: Human immunodeficiency virus 1; test: Antiviral activity against HIV1 with reverse transcriptase K103N mutation in human CEM cells assessed as protection against virus-induced cytopathicity; format: functional, organism-based; conditions: Human immunodeficiency virus 1, CCRF-CEM; how it was run: as §5
Influenza B virus [31] = test: Antiviral activity against influenza B virus in MDCK cells assessed as reduction of virus-induced cytopathicity by MTS method; format: functional, organism-based
Influenza A virus [32] = test: Antiviral activity against influenza H1N1 virus in MDCK cells assessed as reduction of virus-induced cytopathicity by visual cytopathic effect scoring method; format: functional, organism-based
Punta Toro virus = test: Antiviral activity against Punta Toro virus in african green monkey Vero cells assessed as protection against virus-induced cytopathicity; format: functional, organism-based; how it was run: as §1

Cc1cc(C)cc(S(=O)(=O)c2c(C(=O)NCC(N)=O)[nH]c3ccc(Cl)cc23)c1
EC50 [1]: > 100 µM
EC50 (Coxsackievirus B4 [2]): > 100 µM
EC50 [3]: 0.0019 µM
MCC at 72 h [4]: > 100 µM
IC50 [5]: 1.65 µM
MCC [6]: 20 µM
EC50 [7]: > 100 µM
IC50 [8]: 0.026 µM
IC50 (CCRF-CEM): 92 µM
CC50 [9]: > 100 µM
EC50 [10]: > 100 µM
IC50 [11]: 0.69 µM
IC50 (L1210): 220 µM
EC50 (Vaccinia virus): > 100 µM
EC50 (Influenza A virus H3N2 [12]): > 4 µM
EC50 (Influenza A virus H3N2 [13]): > 4 µM
EC50 (Human alphaherpesvirus 2): > 100 µM
EC50 (Human alphaherpesvirus 1 [14]): > 100 µM
IC50 [15]: 0.074 µM
EC50 [16]: > 100 µM
EC50 (Human alphaherpesvirus 1 [17]): > 100 µM
IC50 [18]: 0.28 µM
IC50 [19]: 0.008 µM
EC50 (Human respirovirus 3): > 100 µM
EC50 (Feline coronavirus): > 100 µM
EC50 (Felid alphaherpesvirus 1): > 100 µM
IC50 [20]: 15 µM
EC50 (Influenza A virus [21]): > 4 µM
EC50 (Coxsackievirus B4 [22]): ≥ 20 µM
CC50 [23]: 44.1 µM
EC50 [24]: > 50 µM
MCC at 72 h [25]: > 100 µM
EC50 (Influenza B virus [26]): > 4 µM
IC50 [27]: 0.161 µM
EC50 (Sindbis virus): > 100 µM
IC50 [28]: > 1 µM
MCC at 72 h [29]: 100 µM
IC50 [30]: 0.029 µM
EC50 (Influenza B virus [31]): > 4 µM
EC50 (Influenza A virus [32]): > 4 µM
EC50 (Punta Toro virus): > 100 µM

Cc1cc(C)cc(S(=O)(=O)c2c(C(=O)NC(C)C(N)=O)[nH]c3ccc(Cl)cc23)c1 (configuration not stated)
EC50 [1]: > 100 µM
EC50 (Coxsackievirus B4 [2]): > 20 µM
EC50 [3]: 0.0016 µM
MCC at 72 h [4]: > 100 µM
IC50 [5]: 2.49 µM
MCC [6]: 20 µM
EC50 [7]: > 100 µM
IC50 [8]: 0.02 µM
IC50 (CCRF-CEM): 11 µM
CC50 [9]: 39.3 µM
EC50 [10]: > 20 µM
IC50 [11]: 0.66 µM
IC50 (L1210): 12 µM
EC50 (Vaccinia virus): > 100 µM
EC50 (Influenza A virus H3N2 [12]): > 4 µM
EC50 (Influenza A virus H3N2 [13]): > 4 µM
EC50 (Human alphaherpesvirus 2): > 100 µM
EC50 (Human alphaherpesvirus 1 [14]): > 100 µM
IC50 [15]: 0.096 µM
EC50 [16]: > 100 µM
EC50 (Human alphaherpesvirus 1 [17]): > 100 µM
IC50 [18]: 0.19 µM
IC50 [19]: 0.009 µM
EC50 (Human respirovirus 3): > 20 µM
EC50 (Feline coronavirus): > 20 µM
EC50 (Felid alphaherpesvirus 1): > 20 µM
IC50 [20]: 3.8 µM
EC50 (Influenza A virus [21]): > 4 µM
EC50 (Coxsackievirus B4 [22]): 6 µM
CC50 [23]: 16 µM
EC50 [24]: > 10 µM
MCC at 72 h [25]: 100 µM
EC50 (Influenza B virus [26]): > 4 µM
IC50 [27]: 0.112 µM
EC50 (Sindbis virus): > 20 µM
IC50 [28]: > 1 µM
MCC at 72 h [29]: 100 µM
IC50 [30]: 0.014 µM
EC50 (Influenza B virus [31]): > 4 µM
EC50 (Influenza A virus [32]): > 4 µM
EC50 (Punta Toro virus): > 20 µM
